Values joined by “and” are separate entries in the source; they are usually repeats but may differ in a detail not shown here. Equal entries are not always repeated. Values belong to the compound of their own block, whether it stands above or below them.
Experiments:
[1] = biological target: T1, Ub (Homo sapiens, UniProt P0CG48); test: NMR titration of 15N-labeled Ub; assay type: binding
[2] = tested on: CFTR ubiquitination; test: In vitro CFTR ubiquitination assay; assay type: biochemical, yeast
[3] = biological target: T2, K48-Ub2 (Homo sapiens, UniProt P0CG48); test: 15N T1 relaxation of K48-Ub2 with ubistatin; assay type: binding; details: mean (SD)
Method in brief: (§1)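 15N T1 longitudinal relaxation measured with standard pulse sequences at 23°, 600 and 800 MHz with cryoprobes. 15N-labeled human Ub or K48-linked Ub2 was free or mixed with ubistatin in 20 mM phosphate buffer pH 6.8 with 0.02% (w/v) NaN3 and 5% D2O. Values are means with standard deviations averaged over residues in structured regions.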

[4] = tested on: HeLa and RCC4 cells; test: ubiB internalization in live cells by fluorescence microscopy; assay type: cell-based, human; details: 10 μM ubiB, 6 hrs
Method in brief: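 HeLa and RCC4 cells were grown in DMEM/10% FBS on glass-bottom dishes, exposed to 10 μM ubiB for 6 hrs, and washed three times in PBS. Plasma membrane was stained with Texas Red wheat germ agglutinin (1:500, 15 min). Live cells were imaged by confocal Z-stacks (63× oil), with 405 nm excitation for ubiB and 555 nm for the membrane probe.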

[5] = tested on: OTUB1; test: Gel-based assay of K48-Ub2 disassembly by OTUB1; assay type: biochemical; details: stoichiometric ubiB
[6] = biological target: T1, Ub; test: ubiB fluorescence anisotropy titration with Ub; assay type: binding; details: read-out: Kd, Ub (fluorescence anisotropy)
Method in brief: (§2)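 Fluorescence anisotropy was measured at 21°C in PBS pH 7.4. ubiB was held at 1 μM for Ub2 titrations and 10 μM for Ub, while Ub or Ub2 was varied. Readings were taken in T-configuration, excitation 386 nm, emission 485 nm. Anisotropy change was fitted to a single-site binding model for Kd.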

[7] = biological target: K63-Ub2; test: ubiB fluorescence anisotropy titration with K63-Ub2; assay type: binding, human; details: read-out: Kd, K63-Ub2 (fluorescence anisotropy)
Method in brief: as §2

[8] = biological target: T2, K48-Ub2; test: ubiB fluorescence anisotropy titration with K48-Ub2; assay type: binding; details: read-out: Kd, K48-Ub2 (fluorescence anisotropy)
Method in brief: as §2

[9] = biological target: T1, Ub; test: 15N T1 relaxation of Ub with ubistatin; assay type: binding; details: mean (SD) over residues in structured regions
Method in brief: as §1

[10] = biological target: T1, Ub; test: SANS of Ub with ubiB; assay type: binding; details: equimolar ubiB
[11] = biological target: T3, Ub^R42E,R72E (Homo sapiens, UniProt P0CG48, R42E/R72E); test: 15N T1 relaxation of Ub^R42E,R72E with ubistatin; assay type: binding; details: mean (SD)
Method in brief: (§3)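 Human Ub and its point mutants were expressed from pET3a and made by PCR mutagenesis. Samples were in 20 mM phosphate buffer (pH 6.8) with 0.02% (w/v) NaN3 and 5% D2O. 15N T1 was measured at 23° on 600 and 800 MHz spectrometers with cryoprobes, using standard pulse sequences.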

[12] = biological target: T4, Ub^72 (Homo sapiens, UniProt P0CG48); test: NMR titration of 15N-labeled Ub^72; assay type: binding
Method in brief: (§4)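 Unlabeled ubistatin was added in increasing amounts to 15N-labeled Ub variant in 20 mM phosphate (pH 6.8), 0.02% NaN3, 5% D2O at 23°. Binding was followed in 1H-15N HSQC or SOFAST-HMQC spectra. Signal shifts were quantified as CSPs and fitted against bound fraction to give Kd.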

[13] = biological target: Ub^R42E (Homo sapiens, UniProt P0CG48, R42E); test: NMR titration of 15N-labeled Ub^R42E; assay type: binding; details: read-out: Dissociation constant, Ub^R42E (NMR titration); Table 2
Method in brief: (§5)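 Ub point mutants were made by PCR mutagenesis of human wild-type Ub in pET3a, with DpnI digestion and sequence verification. Increasing amounts of unlabeled ubistatin were titrated into 15N-labeled protein in 20 mM phosphate pH 6.8, 0.02% NaN3, 5% D2O, at 23°. Signal shifts and attenuations were tracked in 1H-15N HSQC or SOFAST-HMQC spectra, and spectral perturbations were quantified at each titration step.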

[14] = tested on: Cezanne (OTUD7B); test: Gel-based assay of K11-Ub2 disassembly by Cezanne; assay type: biochemical; details: stoichiometric ubiB
[15] = biological target: T1, Ub; test: NMR competition assay against ubiquilin-1 UBA domain for Ub; assay type: binding; details: up to 3-fold molar excess
[16] = biological target: T5, Ub^R74A (Homo sapiens, UniProt P0CG48, R74A); test: NMR titration of 15N-labeled Ub^R74A; assay type: binding
Method in brief: as §4

[17] = biological target: T6, Ub^R74E (Homo sapiens, UniProt P0CG48, R74E); test: 15N T1 relaxation of Ub^R74E with ubistatin; assay type: binding; details: mean (SD)
Method in brief: as §3

[18] = biological target: T3, Ub^R42E,R72E; test: NMR titration of 15N-labeled Ub^R42E,R72E; assay type: binding
Method in brief: as §5

[19] = tested on: yeast 26S proteasome; test: Gel-based assay of DUB activity of 26S proteasome; assay type: biochemical
[20] = tested on: Rpn11 in purified proteasome; test: Proteasome/Rpn11 inhibition assay; assay type: biochemical, human
Method in brief: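 Human erythrocyte proteasome was used with Ub4pep substrate: His6, four head-to-tail Ub repeats and a 30-mer peptide whose cysteine carried Oregon Green 488. Compounds were screened at 10 μM. IC50 came from 0–100 μM series in quadruplicate.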

[21] = biological target: T2, K48-Ub2; test: SANS of K48-Ub2 with ubiB; assay type: binding; details: equimolar ubiB
[22] = tested on: AMSH; test: Gel-based assay of K63-Ub2 disassembly by AMSH; assay type: biochemical; details: stoichiometric ubiB
[23] = biological target: T5, Ub^R74A; test: 15N T1 relaxation of Ub^R74A with ubistatin; assay type: binding; details: mean (SD)
Method in brief: as §3

[24] = tested on: Ubp6; test: Gel-based assay of K48-Ub2 disassembly by Ubp6; assay type: biochemical, yeast
[25] = tested on: HeLa cells; test: Perturbation of the Ub landscape in cells; assay type: cell-based, human
[26] = biological target: T2, K48-Ub2; test: NMR competition assay against ubiquilin-1 UBA domain for K48-Ub2; assay type: binding
[27] = biological target: T6, Ub^R74E; test: NMR titration of 15N-labeled Ub^R74E; assay type: binding
Method in brief: as §4

[28] = biological target: T4, Ub^72; test: 15N T1 relaxation of Ub^72 with ubistatin; assay type: binding; details: mean (SD)
Method in brief: as §3

[29] = biological target: K11-Ub2 (Homo sapiens, UniProt P0CG48); test: ubiB fluorescence anisotropy titration with K11-Ub2; assay type: binding; details: read-out: Kd, K11-Ub2 (fluorescence anisotropy)
Method in brief: as §2

Structure (SMILES): O=S(=O)(O)c1cccc2cccc(Nc3ccccc3)c12 [ANS, 8-anilinonaphthalene-1-sulfonic acid, reference compound]
- CSPs in Ub upon titration [1]: < 0.1 ppm

- IC50 ([2]; read-out: IC50, CFTR ubiquitination, titration of ubiB): ~10 µM and 10 µM
- 15N T1 of K48-Ub2 in the presence of ubistatin [3]: 942 (66) ms
- Kd [6]: 14 ± 1.6 µM
- Kd [7]: 4.88 ± 0.22 µM
- Kd [8]: 0.264 ± 0.023 µM
- 15N T1 of Ub in the presence of ubistatin [9]: 660 ± 25 ms
- Radius of gyration (Rg) of Ub + ubiB [10]: 17.4 (0.1) Å
- 15N T1 of Ub^R42E,R72E in the presence of ubistatin [11]: 493 (27) ms
- decrease in binding affinity, Ub^72 vs Ub [12]: 6 fold
- Kd ([12]; read-out: Dissociation constant, Ub^72 (NMR titration), Table 2): 73.1 µM
- Kd [13]: 396 µM
- competition with UBA for binding to Ub [15]: outcompetes UBA for binding to Ub
- Kd ([1]; read-out: Dissociation constant, Ub (NMR titration), Table 2): 11.3 µM
- weakening of ubiB binding, Ub^R74A vs Ub [16]: 3.5 fold
- Kd ([16]; read-out: Dissociation constant, Ub^R74A (NMR titration), Table 2): 40.3 µM
- 15N T1 of Ub^R74E in the presence of ubistatin [17]: 556 (28) ms
- binding to Ub^R42E,R72E [18]: only negligible CSPs
- Kd ([18]; read-out: Dissociation constant, Ub^R42E,R72E (NMR titration), Table 2): > 1000 µM
- IC50 ([20]; read-out: IC50, DUB activity of Rpn11 in purified proteasome, deubiquitination): 1.1 µM and 1 µM
- Radius of gyration (Rg) of K48-Ub2 + ubiB [21]: 20.1 (0.1) Å
- 15N T1 of Ub^R74A in the presence of ubistatin [23]: 544 (26) ms
- competition with UBA for binding to K48-Ub2 [26]: outcompeted UBA for binding to K48-Ub2
- weakening of ubiB binding, Ub^R74E vs Ub [27]: 6 fold
- Kd ([27]; read-out: Dissociation constant, Ub^R74E (NMR titration), Table 2): 67.6 µM
- 15N T1 of Ub^72 in the presence of ubistatin [28]: 482 (28) ms
- Kd [29]: 1.83 ± 0.05 µM
Structure (SMILES): O=S(=O)(O)c1ccc2c(ccc3nn(-c4ccc(/C=C/c5ccc(-n6nc7ccc8cc(S(=O)(=O)O)ccc8c7n6)cc5S(=O)(=O)O)c(S(=O)(=O)O)c4)nc32)c1 [ubiB, Ubistatin B]
- concentration required for complete inhibition of ubiquitination [2]: ≥ 100 µM
- CFTR protein modified (ubiquitinated), DMSO control = 100% ([2]; 100 μM compound, 26°C, 60 min): 18±2%
- inhibition of ubiquitination ([2]; at 1 μM ubiB): 5-10%
- toxicity judged by cell morphology [4]: not toxic
- cell internalization ([4]; no chemical permeabilization): distinct ubiB fluorescence at and within the boundaries of the fluorescently labeled plasma membrane
- disassembly of K48-Ub2 by OTUB1 [5]: prevented
- disassembly of K11-Ub2 by Cezanne (OTUD7B) [14]: prevented
- direct binding to 15N Ub by CSPs ([1]; starting Ub 1 mM): produced CSPs in and around Ub's hydrophobic patch
- disassembly of K11-Ub6+ by 26S proteasome ([19]; 20 hr time course): only trace amounts of cleavage intermediates appeared
- processing of Ubch5b-Ubn by 26S proteasome ([19]; K11, K48, K63 linkage-specific antibodies): preserved all three linkage types
- inhibition of deubiquitination ([20]; at 1 μM ubiB): ~50%
- disassembly of K63-Ub2 by AMSH [22]: prevented
- effect on disassembly of K48-Ub2 by Ubp6 [24]: concentration-dependent effect
- Ub conjugates below 70 kDa ([25]; 2 μM ubiB, 8 hrs): greatly diminished
- Ub conjugates, RIPA lysis, Western blot ([25]; 6 hrs ubiB treatment): increases the amount of Ub conjugates

Source: paper PMC5731780 (Structure (London, England : 1993), 2017)
